We go through 9 substances from ChEMBL document CHEMBL2062368, “The cell adhesion and proliferation activities of a peptide derived from human tenascin-C are dependent on two Ile residues” (Bioorg Med Chem, 2012).

The source made the active and inactive calls. The rule behind the calls is not given here.

Common to all, as to format: cell-based
Common to all, as to settings: NIH3T3

For assay [1], the target named is T1, Syndecan-4 (Mus musculus) (UniProt O35988).
T1 sequence (whole entry): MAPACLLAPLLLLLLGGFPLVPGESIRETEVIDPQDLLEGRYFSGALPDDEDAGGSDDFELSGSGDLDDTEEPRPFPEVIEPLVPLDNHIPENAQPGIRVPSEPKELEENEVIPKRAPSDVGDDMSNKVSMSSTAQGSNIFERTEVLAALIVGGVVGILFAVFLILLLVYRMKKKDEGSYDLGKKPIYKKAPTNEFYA
The assay can be described thus: Binding affinity to syndecan 4 in mouse NIH/3T3 cells assessed as stimulation of beta 1 integrin-mediated cell adhesion at 50 ug/ml […] by microscopic analysis. In a few lines: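 Wells coated with fibronectin at 37 °C, blocked with BSA. NIH-3T3 cell suspension plus peptide (50 µg/ml) or PBS control incubated 1 h at 37 °C. Non-adhered cells washed off; attached cells counted by microscope in 4 independent fields. Mean ± S.E. of triplicate measurements.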

Assay [2] deals with T1, Syndecan-4 (Mus musculus). The assay can be described thus: Binding affinity to syndecan 4 in mouse NIH/3T3 cells assessed as stimulation of beta 1 integrin-mediated cell spreading at 50 ug/ml […] by microscopic analysis. An outline of the steps: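 Fibronectin-coated, BSA-blocked wells; NIH-3T3 cells incubated with peptide (50 µg/ml) or PBS control for 1 h at 37 °C, then washed. Spread cells counted under a microscope in 4 independent fields; mean ± S.E. of triplicates.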

The target of assay [3] is T1, Syndecan-4 (Mus musculus). The assay is described as follows: Binding affinity to syndecan 4 in mouse NIH/3T3 cells assessed as increase in cell proliferation at 25 to 50 ug/ml after 2 days by MTT assay relative to TNIIIA2 peptide. In a few lines:
(§1)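 NIH-3T3 cells with peptide at 25 and 50 µg/ml on fibronectin-coated, BSA-blocked wells, 2 days at 37 °C. MTT (0.5 mg/ml in phenol-red-free RPMI-1640) added for a further 3 h. Dye solubilized in acidic isopropanol (0.04 M HCl), absorbance read at 570 nm minus 650 nm background.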

The target of assay [4] is T1, Syndecan-4 (Mus musculus). The assay is described as follows: Binding affinity to syndecan 4 in mouse NIH/3T3 cells assessed as induction of cell proliferation at 25 to 50 ug/ml after 2 days by MTT assay. An outline of the steps:
as §1

For H-ASTDLPGLKAATHYTITIRGVKC-OH, the result in assay [1] and in assay [2] was inactive. Further, the fold change (FC) in assay [3] came out at 2.
Consider H-RSTDLPGLAAATHYTITIRGVKC-OH, for which the result in assay [1] and in assay [2] was inactive. Also, the fold change (FC) in assay [3] was 2.
On to H-RSTDLPGLKAATHATITIRGVKC-OH, for which the result in assay [1] was Active. In addition, the outcome in assay [2] was inactive.
Take H-RSTDLPGLKAATHYAITIRGVKC-OH: the outcome in assay [1] was Active.
As for H-RSTDLPGLKAATHYTATIRGVKC-OH, the outcome in assay [1] was Active. The outcome in assay [2] and in assay [4] was inactive.
Regarding H-RSTDLPGLKAATHYTIAIRGVKC-OH, in assay [1], the result was Active.
For the substance H-RSTDLPGLKAATHYTITARGVKC-OH, the result in assay [1] was Active. In addition, the result in assay [2] and in assay [4] was inactive.
As to H-RSTDLPGLKAATHYTITIAGVKC-OH, the outcome in assay [1] and in assay [2] was inactive. Further, the outcome in assay [4] was Active.
H-RSTDLPGLKAATHYTITIRGVKC-OH: the outcome in assay [1], in assay [2] and in assay [4] was Active.
